Measurements as given in ChEMBL document CHEMBL1127435 (J Med Chem, 1994).
Several values for one entry are separate records, joined by “and”; a condition that tells them apart may be missing. Equal entries are not always repeated.

Key:
D(4) dopamine receptor [1] = biological target: T1, D(4) dopamine receptor (Homo sapiens, UniProt P21917); assay: Affinity was evaluated by inhibition of [3H]-spiperone binding to COS cells transfected with human dopamine D-4 receptor; format: cell-based
T1 sequence (P21917 whole entry): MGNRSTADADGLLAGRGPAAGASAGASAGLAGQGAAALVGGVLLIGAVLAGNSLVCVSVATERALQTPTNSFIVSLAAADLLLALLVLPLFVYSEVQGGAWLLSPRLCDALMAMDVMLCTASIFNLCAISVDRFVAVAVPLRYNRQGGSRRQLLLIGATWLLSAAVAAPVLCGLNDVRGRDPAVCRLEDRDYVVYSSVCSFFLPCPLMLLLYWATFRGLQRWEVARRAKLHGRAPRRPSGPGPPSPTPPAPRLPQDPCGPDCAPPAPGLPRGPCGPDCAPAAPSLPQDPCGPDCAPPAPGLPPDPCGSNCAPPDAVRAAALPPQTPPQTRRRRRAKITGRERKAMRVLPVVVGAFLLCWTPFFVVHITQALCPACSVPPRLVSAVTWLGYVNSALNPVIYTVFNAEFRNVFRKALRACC
Procedure, shortened: (§1)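 Membranes from COS-7 cells transfected with human D-4 or D-2(long) receptor; [3H]spiperone binding inhibited in presence of sodium chloride. Ki averaged from two experiments.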

[2] = biological target: T2, 5-hydroxytryptamine receptor 2C (Rattus norvegicus, UniProt P08909); assay: Affinity was evaluated as inhibition constant for serotonin 5-hydroxytryptamine 2C receptor
T2 sequence (P08909 whole entry): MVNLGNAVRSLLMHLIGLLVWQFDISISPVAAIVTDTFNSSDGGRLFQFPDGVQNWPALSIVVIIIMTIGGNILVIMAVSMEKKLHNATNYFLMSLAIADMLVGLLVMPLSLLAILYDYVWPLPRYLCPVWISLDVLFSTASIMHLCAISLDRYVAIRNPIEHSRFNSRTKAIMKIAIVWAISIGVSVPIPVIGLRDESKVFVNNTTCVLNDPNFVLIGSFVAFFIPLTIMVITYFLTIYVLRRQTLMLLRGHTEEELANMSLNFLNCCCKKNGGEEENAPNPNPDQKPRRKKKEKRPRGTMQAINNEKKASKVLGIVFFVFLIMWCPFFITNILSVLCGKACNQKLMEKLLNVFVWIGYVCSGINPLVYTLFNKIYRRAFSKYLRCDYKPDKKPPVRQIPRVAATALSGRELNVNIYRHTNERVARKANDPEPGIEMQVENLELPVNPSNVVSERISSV

D(2) dopamine receptor [3] = biological target: T3, D(2) dopamine receptor (Homo sapiens, UniProt P14416); assay: Affinity was evaluated as inhibition constant for dopamine D-2 receptor
D(1A) dopamine receptor = D(1A) dopamine receptor (Rattus norvegicus, UniProt P18901); assay: Affinity was evaluated as inhibition constant for dopamine receptor D1 using [3H]-SCH- 23390 as radioligand
D(4) dopamine receptor [4] = biological target: T1, D(4) dopamine receptor; assay: Affinity was evaluated as inhibition constant for dopamine D-4 receptor
[5] = biological target: T4, 5-hydroxytryptamine receptor 2A (Rattus norvegicus, UniProt P14842); assay: Affinity was evaluated as inhibition constant for serotonin 5-hydroxytryptamine 2A receptor
[6] = Ratio between Ki values of D2 and S-2A receptors
[7] = biological target: T5, Serotonin 3 (5-HT3) receptor (Rattus norvegicus, UniProt P35563+Q9JJ16); assay: Affinity was evaluated as inhibition constant for serotonin 5-hydroxytryptamine 3 receptor; format: protein-complex assay
T5 sequence (P35563 whole entry): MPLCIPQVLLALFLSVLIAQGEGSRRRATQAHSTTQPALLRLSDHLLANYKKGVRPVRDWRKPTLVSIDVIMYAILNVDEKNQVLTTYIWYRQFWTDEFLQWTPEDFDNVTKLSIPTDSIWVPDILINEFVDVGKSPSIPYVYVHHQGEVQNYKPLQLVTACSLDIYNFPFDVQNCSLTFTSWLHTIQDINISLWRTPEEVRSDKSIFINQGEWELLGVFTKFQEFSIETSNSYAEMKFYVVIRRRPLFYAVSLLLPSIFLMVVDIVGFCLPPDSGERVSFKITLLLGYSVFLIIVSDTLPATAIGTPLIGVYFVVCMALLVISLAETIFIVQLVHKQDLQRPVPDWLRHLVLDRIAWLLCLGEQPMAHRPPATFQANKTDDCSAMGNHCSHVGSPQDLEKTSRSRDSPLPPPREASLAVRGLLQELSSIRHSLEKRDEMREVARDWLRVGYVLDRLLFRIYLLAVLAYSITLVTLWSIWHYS
T5 sequence (Q9JJ16 whole entry): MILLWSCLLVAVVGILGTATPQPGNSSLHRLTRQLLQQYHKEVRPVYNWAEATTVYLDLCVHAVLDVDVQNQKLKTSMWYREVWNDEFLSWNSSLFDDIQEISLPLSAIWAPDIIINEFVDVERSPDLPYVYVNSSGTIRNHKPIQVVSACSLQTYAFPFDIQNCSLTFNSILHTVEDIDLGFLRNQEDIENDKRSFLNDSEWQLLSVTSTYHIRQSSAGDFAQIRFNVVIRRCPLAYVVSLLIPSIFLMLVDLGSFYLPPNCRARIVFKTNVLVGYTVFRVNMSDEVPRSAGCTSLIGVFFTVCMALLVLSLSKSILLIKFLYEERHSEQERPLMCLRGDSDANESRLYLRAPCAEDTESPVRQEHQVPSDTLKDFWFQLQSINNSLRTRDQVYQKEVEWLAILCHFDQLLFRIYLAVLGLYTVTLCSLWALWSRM

[8] = Ratio between Ki values of D2 and S-3 receptors
[9] = biological target: T4, 5-hydroxytryptamine receptor 2A; assay: Affinity was evaluated by inhibition of [125I]LSD binding to NIH 3T3 cells transfected with cloned rat 5-hydroxytryptamine 2A receptor; format: cell-based, NIH3T3
Procedure, shortened: (§2)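 Membranes from confluent GF-6 and P0 cell monolayers, homogenized in ice-cold 0.32 M sucrose, spun at 44 000g, stored at -80°C in 50 mM Tris-HCl pH 7.6. Triplicate tubes held 5 nM [125I]LSD (stock), test compound at 10^-9 to 10^-5 M final and 1–5 μg protein. Nonspecific binding was defined with 10 μM mesulergine.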

[10] = biological target: T2, 5-hydroxytryptamine receptor 2C; assay: Affinity was evaluated by inhibition of [125I]LSD binding to NIH 3T3 cells transfected with cloned rat 5-hydroxytryptamine 2C receptor; format: cell-based, NIH3T3; procedure, shortened: as §2
[11] = biological target: T5, Serotonin 3 (5-HT3) receptor; assay: Affinity was evaluated by inhibition of [3H]GR-65630 binding to NG108-15 cell transfected with cloned rat 5-hydroxytryptamine 3 receptor; format: cell-based
D(2) dopamine receptor [12] = biological target: T3, D(2) dopamine receptor; assay: Affinity was evaluated by inhibition of [3H]spiperone binding to COS cells transfected with human dopamine D-2(long) receptor; format: cell-based; procedure, shortened: as §1

T3 sequence (P14416 whole entry): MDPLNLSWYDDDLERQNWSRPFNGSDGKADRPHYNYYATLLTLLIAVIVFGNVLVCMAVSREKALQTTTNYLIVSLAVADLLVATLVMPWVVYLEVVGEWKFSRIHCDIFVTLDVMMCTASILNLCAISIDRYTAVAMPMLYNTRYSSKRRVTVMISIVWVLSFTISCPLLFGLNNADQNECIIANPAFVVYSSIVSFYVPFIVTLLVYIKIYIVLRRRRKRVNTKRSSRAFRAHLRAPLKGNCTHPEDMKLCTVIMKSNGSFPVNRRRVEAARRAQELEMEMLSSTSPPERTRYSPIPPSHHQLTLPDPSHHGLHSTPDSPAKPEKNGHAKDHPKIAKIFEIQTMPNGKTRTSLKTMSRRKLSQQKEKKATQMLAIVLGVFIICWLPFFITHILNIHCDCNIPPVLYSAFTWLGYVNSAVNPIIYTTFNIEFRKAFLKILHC
T4 sequence (P14842 whole entry): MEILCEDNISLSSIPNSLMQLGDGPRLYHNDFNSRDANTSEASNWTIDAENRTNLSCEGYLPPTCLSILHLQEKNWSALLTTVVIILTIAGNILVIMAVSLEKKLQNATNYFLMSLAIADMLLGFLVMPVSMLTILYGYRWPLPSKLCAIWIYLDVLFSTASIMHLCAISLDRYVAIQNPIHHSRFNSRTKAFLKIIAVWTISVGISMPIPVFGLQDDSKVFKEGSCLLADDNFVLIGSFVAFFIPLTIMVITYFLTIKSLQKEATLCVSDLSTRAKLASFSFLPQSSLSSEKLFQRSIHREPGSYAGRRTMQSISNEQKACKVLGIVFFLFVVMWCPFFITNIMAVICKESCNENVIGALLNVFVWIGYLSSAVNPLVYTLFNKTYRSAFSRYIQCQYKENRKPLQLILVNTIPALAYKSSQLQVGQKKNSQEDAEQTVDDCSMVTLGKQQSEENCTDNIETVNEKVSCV
Sequence of D(1A) dopamine receptor (P18901 whole entry): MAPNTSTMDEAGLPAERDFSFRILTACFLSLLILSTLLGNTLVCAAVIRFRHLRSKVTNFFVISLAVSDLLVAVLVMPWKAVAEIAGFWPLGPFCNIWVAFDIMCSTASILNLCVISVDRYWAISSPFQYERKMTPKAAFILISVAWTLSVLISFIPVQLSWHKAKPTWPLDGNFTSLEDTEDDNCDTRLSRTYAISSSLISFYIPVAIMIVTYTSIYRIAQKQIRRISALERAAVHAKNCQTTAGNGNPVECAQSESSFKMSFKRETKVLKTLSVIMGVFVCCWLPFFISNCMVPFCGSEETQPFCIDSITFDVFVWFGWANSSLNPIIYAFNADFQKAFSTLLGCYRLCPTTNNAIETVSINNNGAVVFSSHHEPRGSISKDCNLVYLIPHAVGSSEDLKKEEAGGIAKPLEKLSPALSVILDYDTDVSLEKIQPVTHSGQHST

SMILES	Ki (D(4) dopamine receptor [1]) [nM]	Ki [2]	Ki (D(2) dopamine receptor [3])	Ki (D(1A) dopamine receptor) [nM]	Ki (D(4) dopamine receptor [4]) [nM]	Ki [5]	Ratio [6]	Ki [7] [nM]	Ratio [8]	Ki [9] [nM]	Ki [10] [nM]	Ki [11] [nM]	Ki (D(2) dopamine receptor [12]) [nM]
CN1CCN(C2=Nc3ccccc3Oc3ccc(Cl)cc32)CC1 [LOXAPINE]	4.9												
CN1CCN(C2=Nc3ccccc3Nc3ccccc32)CC1		84 nM	2500 nM	200	420								
C=C1c2ccccc2C=C(C2=CCN(C)CC2)c2ccccc21		35 nM	250 nM		330	30 nM	8.3						
CC1CCN(C2=Cc3cc(Cl)ccc3Cc3ccccc32)CC1		> 1000 nM	1400 nM		1000	> 1000 nM	< 1	> 1000	< 1				
CN1CCN(C2=Cc3ccccc3Cc3ccc(Cl)cc32)CC1										2	6	49	
CC(C)=C1c2ccc(Cl)cc2C=C(N2CCN(C)CC2)c2ccccc21	930			98			3		6.9	230	370	100	690
C/C=C1/c2ccccc2C=C(N2CCN(C)CC2)c2ccccc21	300			68			7.4		21	98	110	35	730
CN1CCN(C2=Cc3ccccc3Oc3ccccc32)CC1	2						5		0.51	4	6	41	21
CC(C)=C1c2ccccc2C=C(C2=CCN(C)CC2)c2ccccc21		3300 nM and 830 nM and 1500 nM	520 nM and 790 nM and 570 nM			2200 nM and 830 nM and 1200 nM							
CC1c2ccccc2C=C(C2=CCN(C)CC2)c2ccccc21 (racemic)		89 nM	680 nM		320	72 nM	9.4						
CC(C)=C1c2ccccc2C=C(N2CCN(C)CC2)c2ccccc21	2700			120			1.2		3.6	250	390	81	290
CN1CCN(C2=Cc3cc(Cl)ccc3Cc3ccccc32)CC1	2900									3	7	120	
C[C@@H]1c2ccccc2C=C(C2=CCN(C)CC2)c2ccccc21		70 nM	640 nM		190	74 nM	8.6						
CN1CCN(C2=Nc3cc(Cl)ccc3Oc3ccccc32)CC1 [ISOLOXAPINE]	23									11	19	39	
C=C1c2ccccc2C=C(N2CCN(C)CC2)c2ccccc21	47			4.7			5.2		1.8	11	18	31	57
CN1CCN(C2=Cc3cc(Cl)ccc3Oc3ccccc32)CC1	0.9						3		0.15	3	6	57	8.7
CN1CCN(C2=Nc3cc(Cl)ccc3N(C)c3ccccc32)CC1		74 nM	1100 nM		120	140 nM	7.9	40	28				
C[C@H]1c2ccccc2C=C(C2=CCN(C)CC2)c2ccccc21		250 nM	730 nM		400	200 nM	3.7						
CN1CCN(C2=Cc3ccccc3Oc3ccc(Cl)cc32)CC1	0.54						0.8		0.03	3	3	84	2.5
CN1CCC(C2=Cc3cc(Cl)ccc3Cc3ccccc32)CC1		3 nM	560 nM		2700	3 nM	200	41	14				
CN1CCN(C2=Nc3ccccc3Nc3ccc(Cl)cc32)CC1 [ISOCLOZAPINE]				14	16			22					
CC1c2ccccc2C=C(N2CCN(C)CC2)c2ccccc21 (stereo not given)	12			16						47	36		
